Laboratory results reported in ChEMBL document CHEMBL1136623, “Cytotoxic activity of 6-alkynyl- and 6-alkenylpurines” (Bioorg Med Chem Lett, 2003).
≈ marks a conversion by molar mass, not a printed value.

Tests used:
[1] = system: K562; experiment: Percent inhibition of [3H]-thymidine incorporation was determined in human chronic myelogenous leukemic K-562 cell line at 10 ug/mL after 48 hr; assay type: functional
Summary of the method: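 Single-concentration screen. K-562 cells in log growth seeded at 2×10^4 cells/mL in supplemented RPMI 1640 and exposed 48 h to purine at 10 µg/mL, final DMSO 0.05%. Followed by a 2 h [3H]-thymidine pulse (1 µCi/well), harvest onto fiberglass filters, and scintillation count. Reported as percent inhibition of incorporation.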

[2] = system: K562; experiment: Inhibitory concentration required against human chronic myelogenous leukemic K-562 cell line after 48h, using [3H]thymidine incorporation assay; assay type: functional, cell-based
Summary of the method: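 Logarithmically growing K-562 cells seeded at 2×10^4 cells/mL in RPMI 1640 with supplements. Exposed 48 h to purines at 10 to 0.078 µg/mL, final DMSO 0.05% (vol/vol). Pulsed 2 h with 1 µCi/well [3H]-thymidine, harvested onto fiberglass filters, and cell-associated radioactivity counted. IC50 taken as the concentration inhibiting incorporation by 50%.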

[3] = system: K562; experiment: Inhibitory concentration required against human chronic myelogenous leukemic K-562 cell line after 5h, using [3H]thymidine incorporation assay; assay type: functional, cell-based
Summary of the method: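 K-562 cells in log-phase growth seeded at 4×10^4 cells/mL in supplemented RPMI 1640. Purines at 10 to 0.078 µg/mL for 5 h, final DMSO 0.05% (vol/vol). Then a 2 h pulse of 1 µCi/well [3H]-thymidine, filter harvest, and counting of cell-bound radioactivity. IC50 is the concentration giving 50% inhibition of incorporation.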

SMILES	inhibition at 10 µg/mL [1]	IC50 [2]	IC50 [3]
COc1ccc(/C=C/c2[nH]cnc3ncnc2-3)cc1	54%	–	–
C(#Cc1nc(-c2ccccc2)nc2c1ncn2Cc1ccccc1)c1ccccc1	100%	1.4 µg/mL (≈ 3.62 µM)	2.4 µg/mL (≈ 6.21 µM)
C(=C\c1ncnc2c1ncn2C1CCOCC1)/c1ccccc1	66%	–	–
OC[C@H]1OC(n2cnc3c(C#Cc4ccccc4)ncnc32)[C@H](O)[C@@H]1O (stereo partly drawn)	100%	0.1 µg/mL (≈ 0.284 µM)	0.2 µg/mL (≈ 0.568 µM)
OC[C@H]1OC(n2cnc3c(/C=C/c4ccccc4)ncnc32)[C@H](O)[C@@H]1O (stereo partly drawn)	79%	2 µg/mL (≈ 5.64 µM)	10 µg/mL (≈ 28.2 µM)
Clc1nc2c(C#Cc3ccccc3)ncnc2n1C1CCOCC1	85%	6.1 µg/mL (≈ 18 µM)	7 µg/mL (≈ 20.7 µM)
C(#Cc1[nH]cnc2ncnc1-2)c1ccccc1	100%	0.7 µg/mL (≈ 3.18 µM)	5.9 µg/mL (≈ 26.8 µM)
Clc1nc(C#Cc2ccccc2)c2ncn(Cc3ccccc3)c2n1	100%	0.12 µg/mL (≈ 0.348 µM)	0.8 µg/mL (≈ 2.32 µM)
COC(=O)/C(C)=C/C=C/c1[nH]cnc2ncnc1-2	20%	–	–
COC(=O)/C(C)=C/C#Cc1[nH]cnc2ncnc1-2	100%	1.6 µg/mL (≈ 6.61 µM)	3.2 µg/mL (≈ 13.2 µM)
C(=C\c1ncnc2c1ncn2C1CCOCC1)/c1cccs1	65%	–	–
C(#Cc1ncnc2c1ncn2C1CCOCC1)c1ccccc1	100%	0.5 µg/mL (≈ 1.64 µM)	3.2 µg/mL (≈ 10.5 µM)
C(=C\c1[nH]cnc2ncnc1-2)/c1ccsc1	32%	–	–
CC(C)=CC#Cc1[nH]cnc2ncnc1-2	30%	–	–
Nc1nc(F)nc2c1ncn2[C@@H]1O[C@H](CO)[C@@H](O)[C@@H]1O [FLUDARABINE]	98%	0.6 µg/mL (≈ 2.1 µM)	0.6 µg/mL (≈ 2.1 µM)
C/C(=C\C=C\c1ncnc2c1ncn2C1CCOCC1)CO	27%	–	–
C(=C\c1[nH]cnc2ncnc1-2)/c1ccco1	24%	–	–

SMILES	inhibition at 10 µg/mL [1]	IC50 [2]	IC50 [3]
Sc1ncnc2nc[nH]c12 [MERCAPTOPURINE ANHYDROUS]	80%	0.6 µg/mL (≈ 3.94 µM)	> 10 µg/mL
C(=C\c1ncnc2c1ncn2Cc1ccccc1)/c1ccccc1	93%	–	–
COc1ccc(/C=C/c2ncnc3c2ncn3C2CCOCC2)cc1	58%	–	–
Nc1nc(/C=C/c2ccccc2)c2[nH]cnc2n1	2%	–	–
C=Cc1ncnc2c1ncn2Cc1ccccc1	100%	1.1 µg/mL (≈ 4.66 µM)	2.2 µg/mL (≈ 9.31 µM)
C=Cc1ncnc2ncn(Cc3ccccc3)c12	100%	0.5 µg/mL (≈ 2.12 µM)	1.4 µg/mL (≈ 5.93 µM)
C(=C\c1[nH]cnc2ncnc1-2)/c1cccs1	50%	–	–
Nc1nc(/C=C/c2ccccc2)c2ncn(Cc3ccccc3)c2n1	91%	1.2 µg/mL (≈ 3.67 µM)	2 µg/mL (≈ 6.11 µM)
C(=C\c1[nH]cnc2ncnc1-2)/c1ccccc1	28%	–	–
C(=C\c1ncnc2c1ncn2C1CCOCC1)/c1ccco1	35%	–	–
C(=C\c1ncnc2c1ncn2C1CCOCC1)/c1ccsc1	58%	–	–
Clc1nc(/C=C/c2ccccc2)c2ncn(Cc3ccccc3)c2n1	99%	2 µg/mL (≈ 5.77 µM)	6 µg/mL (≈ 17.3 µM)
C(=C\c1nc(-c2ccccc2)nc2c1ncn2Cc1ccccc1)/c1ccccc1	34%	–	–
C/C(=C\C=C\c1[nH]cnc2ncnc1-2)CO	6%	–	–
C(#Cc1ncnc2c1ncn2Cc1ccccc1)c1ccccc1	98%	1.3 µg/mL (≈ 4.19 µM)	6 µg/mL (≈ 19.3 µM)
C/C(=C\C#Cc1[nH]cnc2ncnc1-2)CO	17%	–	–
